T cruzi repl: T. cruzi replication inhibition | actives 1.4% (n = 300,000) | T. cruzi beta-gal in NIH3T3, luminescence, 90 h | inhibition, % (no concentration beside the values);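 active means mean inhibition across valid replicates above about 55%, limit read from the data; inconclusive means mean below that limit but half or more replicates reach it; inactive means mean below it, under half of replicates reach it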;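 further: signal also drops with host cell toxicity which is not excluded here; 0% = plate median of DMSO wells and 100% = zero luminescence signal; higher percent means less beta-gal luminescence so fewer parasites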
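Incubation – ≥90 h infection period, 3 h prior cell attachment · System – NIH/3T3 fibroblasts plus reporter T. cruzi · Doses – compound pinned at 50 nL/well, DMSO · Read-out basis – percent inhibition of parasite-derived β-gal signal · Signal – luminescent β-galactosidase signal after 60 min lysis · Also added – 5000 T. cruzi trypomastigotes/well · Medium – Low-serum DMEM with 2% FBS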
MPTP inh: blocks calcium-induced mitochondrial swelling | isolated mouse mitochondria, Ca2+ swelling absorbance, 30 min | inhibition, % at 10 µM | actives 1.4% (n = 360,000);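 active means inhibition of 50% or more, scaled per plate between neutral and stimulator controls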;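 further: 0% = DMSO wells given calcium and 100% = 1 mM EGTA wells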
Lipid droplet: hepatic lipid droplet formation modulation | AML12 mouse hepatocytes, oleate lipid droplets, BODIPY imaging | AID 1656 | inhibition, % at 6.5 µM | actives 0.4% (n = 240,000);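 active means lipid droplet intensity inhibited by at least 50%, with more than 500 cells counted; inconclusive means wells with under 300 cells, treated as cytotoxic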
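System: AML12 hepatocytes (mouse). Probe or stimulus: oleic acid at 100 µM to induce lipid droplet formation. Times: overnight treatment with compound plus oleate. Detection: Image-based BODIPY and DAPI two-channel analysis. Evaluation: percent inhibition of filter-corrected integrated lipid droplet intensity per well.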
L major viab: inhibitors of Leishmania major promastigote growth | Leishmania major promastigotes, resazurin fluorescence viability | inhibition, % at 10 µM | actives 9% (n = 200,000) | AID 1063; in the data active means inhibition above about 50%;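 further: promastigotes grown with compound for 44 hours at 28 °C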
DTT redox prof: compounds producing H2O2 with reducing agent – biochemical, NIH compound library profiling, artefact control for MLSCN library redox annotation, primary screen. actives 0.03% (n = 200,000). activation, % at 10 µM. AID 878. DTT-dependent redox cycling H2O2, phenol red/HRP absorbance; 100% = 100 µM peroxide control, 0% = buffer;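 active means activation of at least 50% relative to the plate's high and low controls in the primary single-dose screen; inactive means activation below 50%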;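 further: compound incubated with DTT at 0.8 mM final as the reducing agent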
* = called active by the depositor; u = inconclusive; x = not tested or not shown. This excerpt belongs to a sample that is enriched for hits.

SMILES	T cruzi repl	MPTP inh	Lipid droplet	L major viab	DTT redox prof
Cc1cc(C)c2cc(CN(Cc3nnnn3C3CCCCC3)CC3CCCO3)c(=O)[nH]c2c1 (centres undefined)	-3.0	1.2	-9.6	99.0*	-1.0
COc1cccc(CNn2c(-c3cccc(C)c3)nc3ccccc3c2=O)c1O	-10.9	1.7	x	53.9*	3.5
O=C(c1ccco1)N(CCCN1CCOCC1)c1nc(-c2ccc(Cl)cc2)cs1	67.1*	1.2	-29.3	16.6	0.1
COC(=O)C1CCN(C(=O)CN(C)Cc2ccc(C(C)(C)C)cc2)CC1	66.9*	0.4	6.5	x	x
CC(C)NS(=O)(=O)c1ccc(CCC(=O)N2CCc3ccccc3C2)cc1	5.5	-0.1	3.4	-3.6	-0.2
FC(F)Oc1ccccc1NC(=S)Nc1cccnc1	-2.1	2.2	6.6	2.5	-0.2
Cc1cc(C)c(S(=O)(=O)c2ccc(F)cc2C)c(Cl)n1	55.2*	1.2	-25.9	x	x
CCOC(=O)c1c(C)[nH]c(C(=O)CSc2ccccc2)c1C	8.5	-5.7	x	-6.2	-2.0
Cc1ccc2nc3c(c(Nc4ccccc4)c2c1)CCC3	47.4	34.7	-0.3	x	x
O=C(CCc1ccc(S(=O)(=O)N2CCOCC2)cc1)N1CCN(Cc2ccc3c(c2)OCO3)CC1	16.9	-1.1	4.8	-5.5	0.1
COc1cccc2sc(=NC(=O)CS(=O)(=O)c3ccc(Cl)cc3)n(C)c12	60.2*	-0.8	x	x	x
CC1CCCN(CC(=O)Nc2ccc(S(=O)(=O)N3CCCC3)cc2)C1 (centres undefined)	-6.3	0.7	-2.8	x	x
N#C/C(=C/c1ccncc1)c1nc2ccccc2s1	20.0	2.2	6.7	3.5	-0.4
CCN(c1cccc(C)c1)C(C(=O)Nc1ccc(OC)cc1)c1cc2c(cc1[N+](=O)[O-])OCO2 (centres undefined)	7.2	1.8	-12.5	78.5*	2.2
CC(C)CNS(=O)(=O)c1ccc(CCC(=O)NC2CCCC2)cc1	19.2	-0.6	-1.4	2.1	0.5
S=C1NCCNC(=S)NCCOCCOCCN1	-14.7	-2.4	22.2	-7.9	-0.4
COc1cccc(CSc2nc3ccncc3[nH]2)c1	-14.9	1.3	10.0	x	x
CCn1c(O)c(N=NC(=O)c2cccnc2)c2cc(Br)ccc21	-5.0	1.6	12.5	x	x
Cc1ccc(OCCCCn2ccnc2)c([N+](=O)[O-])c1	23.2	6.1	0.4	96.0*	-1.6
Cc1ccc(OCCC(=O)OC(C)C(=O)Nc2c(C)n(C)n(-c3ccccc3)c2=O)cc1 (centres undefined)	3.2	0.1	x	x	x
Cc1ccc(C2=NN(CCC(=O)NCCC(C)C)C(=O)CC2)cc1	-24.6	x	-6.2	72.9*	-0.6
COc1ccc(C)cc1S(=O)(=O)NCCN1CCOCC1	2.2	1.7	4.9	x	x
COc1ccc(NC(=S)N(CCN2CCOCC2)Cc2cc3cc4c(cc3[nH]c2=O)OCCO4)cc1	9.6	0.1	13.3	14.3	-1.7
Cc1cc(C)c[n+](-c2[nH]c(=O)sc2/C=N/N=C(\[O-])c2cccnc2)c1	-29.7	-0.7	17.8	x	x
O=C(CN1CCN(c2ncc(C(F)(F)F)cc2Cl)CC1)N1CCN(c2ncc(C(F)(F)F)cc2Cl)CC1	44.2	3.5	17.9	50.3*	-0.1
SMILES	T cruzi repl	MPTP inh	Lipid droplet	L major viab	DTT redox prof
COC(=O)c1ccc2c(=O)n(CCCN3CCOCC3)c(=S)[nH]c2c1	4.7	-1.9	7.2	3.2	-0.6
CC(=O)Oc1cc(C(=O)OCC(=O)NC23CC4CC(CC(C4)C2)C3)cc(OC(C)=O)c1OC(C)=O	x	1.1	x	x	x
COc1cnc(-c2ccccn2)nc1Oc1cccc(Cl)c1	-1.3	-1.0	x	100.3*	-1.5
O=C1N(c2ccccc2)C[C@@H]2C[C@@H](c3cc4ccccc4o3)N3CCC[C@@]123	55.6*	-2.4	1.7	19.3	-0.6
COc1ccc(S(=O)(=O)Nc2noc3ccccc23)cc1OC	-0.1	-0.1	8.3	x	x
Cc1ccc(N2C(=O)C3C(C2=O)C(C(=O)c2ccc(Cl)cc2)N2CCCC32)cc1 (centres undefined)	-6.0	-2.3	-1.1	94.3*	0.7
Cc1cccc2sc(N(CCCN(C)C)C(=O)c3nc4ccccc4s3)nc12	44.5	1.5	-44.2	77.7*	0.1
Cc1ccc(C(=O)CC(=O)COc2ccc(Cl)cc2C)cc1	12.8	-0.1	-5.5	91.0*	0.2
CCOC(=O)N1CCN(C(=O)C[C@@H]2C[C@@]3(C(=O)OCC)CCCC=C3N(Cc3ccccc3)C2=O)CC1	x	0.4	x	x	x
CC1CC(C)CN(CCOCCSc2ccccc2)C1 (centres undefined)	60.0*	-0.1	-2.2	89.4*	0.2
COc1cc(CN2CCN(c3cccc(C)c3C)CC2)cc(Br)c1O	-10.3	-1.5	x	95.4*	-0.8
CC(C)(C)C(O)(CC#CCN1CCCC1)c1ccccc1 (centres undefined)	39.9	-0.4	6.1	69.2*	-0.1
O=C(Nc1nc(-c2ccccn2)cs1)c1ccc(Cl)s1	58.2*	-0.2	x	100.2*	-0.1
COc1ccc(C(=O)N/N=C/c2sc3ccccc3c2O)cc1	12.2	7.1	-10.6	76.7*	-0.1
O=C(c1cccs1)N1CCN(C2CCN(Cc3ccccc3)CC2)CC1	20.3	-1.6	19.7	90.9*	-0.5
Cn1c(O)c(N=NC(=O)Cn2ccc(C(F)(F)F)n2)c2ccccc21	-0.9	-0.4	9.0	58.1*	-0.6
CCN1C/C(=C/c2ccc(OC)c(O)c2)C(=O)/C(=C/c2ccc(OC)c(O)c2)C1	51.3	-1.4	3.2	100.4*	-1.8
C=CCNC(=S)NCC1COc2ccccc2O1 (centres undefined)	-11.9	2.2	14.3	-3.6	0.1
Cc1ccc(-c2nc(Nc3cccc(O)c3)c3ccccc3n2)cc1	0.5	2.0	7.2	x	x
COc1ccc(C#Cc2cccc(-c3nc(C(=O)NCc4ccc(Oc5ccccc5)cc4)cc4c3[C@@H](CCO)N(S(=O)C(C)(C)C)C4)c2)cc1OC (some centres undefined)	x	1.2	x	x	x
Cn1cc(/C=C/c2cc[n+](C)cc2)c2cc(Cl)ccc21	50.2	-1.0	15.7	x	x
C=CCNC(=O)C1CC(=O)N(c2ccc(OCC(=O)Nc3ccc(Cl)cc3)cc2)C1 (centres undefined)	-3.2	-2.0	-3.1	x	x
CCCCSc1cc(C)nc(N)n1	12.8	0.4	-13.0	x	x
CCOc1ccccc1NC(=O)CCN(c1ccc(C)cc1)S(=O)(=O)c1ccccc1	28.3	1.5	-29.0	81.4*	0.9
O=C(NCc1ccc(F)cc1)C(Cc1ccccc1)NS(=O)(=O)c1cccs1 (centres undefined)	2.6	1.1	4.2	99.8*	0.2
Cc1cc(C)cc(NC(=S)NCC2CCN(C(C)c3ccccc3)C2)c1 (centres undefined)	42.8	2.1	-1.9	71.8*	-6.8
COc1ccc(Cl)cc1NC(=S)N(Cc1cccnc1)Cc1ccco1	66.2*	-1.6	-13.2	12.6	-0.1
CCOc1ccccc1Nc1nc(-c2sc(NC(=O)c3ccco3)nc2C)cs1	38.6	0.8	x	99.4*	-8.8
CC1CCN(Cc2cc(=O)oc3ccc4ccccc4c23)CC1	8.0	4.5	x	x	x
S=C(c1ccc(Cl)cc1)N1CCN(Cc2ccccc2)CC1	-2.7	-1.0	0.4	23.2	0.2

From PubChem
